ChEMBL document CHEMBL3098013, “Novel pyrazole integrated 1,3,4-oxadiazoles: synthesis, characterization and antimicrobial evaluation” (2014)
In brackets after ≈: the same amount, converted by molar mass.

Legend:
Assay type in all cases: functional
[1] = tested on: Aspergillus flavus; experiment: Antimicrobial activity against Aspergillus flavus MTCC 873 after 48 hrs by microdilution method; details: MTCC 873, 48 h
How it was run: (§1)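 The minimal inhibitory concentration was determined by dilution, alongside minimal bactericidal concentration for bacterial strains and minimal fungicidal concentration for fungal strains. Tests were run in six replicates, and the value is the mean of at least three determinations.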

[2] = tested on: Aspergillus flavus; experiment: Antimicrobial activity against Aspergillus flavus MTCC 873 at 50 ug/ml after 48 hrs by disc diffusion method; details: MTCC 873, 48 h, read-out: DIZ
How it was run: (§2)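 Agar diffusion read-out is the diameter of the inhibition zone in mm. Each test was run in six replicates and reported as mean ± standard deviation, taken from at least three determinations.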

[3] = tested on: Fusarium verticillioides; experiment: Antimicrobial activity against Fusarium moniliforme MTCC 156 at 100 ug/ml after 48 hrs by disc diffusion method; details: MTCC 156, 48 h, read-out: DIZ; how it was run: as §2
[4] = tested on: Escherichia coli; experiment: Antimicrobial activity against Escherichia coli MTCC 724 at 50 ug/ml after 24 hrs by disc diffusion method; details: MTCC 724, 24 h, read-out: DIZ; how it was run: as §2
[5] = tested on: Staphylococcus aureus; experiment: Antimicrobial activity against Staphylococcus aureus MTCC 96 at 50 ug/ml after 24 hrs by disc diffusion method; details: MTCC 96, 24 h, read-out: DIZ; how it was run: as §2
[6] = tested on: Bacillus cereus; experiment: Antimicrobial activity against Bacillus cereus MTCC 8372 after 24 hrs by microdilution method; details: MTCC 8372, 24 h; how it was run: as §1
[7] = tested on: Bacillus cereus; experiment: Antimicrobial activity against Bacillus cereus MTCC 8372 at 50 ug/ml after 24 hrs by disc diffusion method; details: MTCC 8372, 24 h, read-out: DIZ; how it was run: as §2
[8] = tested on: Klebsiella pneumoniae; experiment: Antimicrobial activity against Klebsiella pneumoniae MTCC 3384 at 100 ug/ml after 24 hrs by disc diffusion method; details: MTCC 3384, 24 h, read-out: DIZ; how it was run: as §2
[9] = tested on: Aspergillus niger; experiment: Antimicrobial activity against Aspergillus niger MTCC 281 after 48 hrs by microdilution method; details: MTCC 281, 48 h; how it was run: as §1
[10] = tested on: Escherichia coli; experiment: Antimicrobial activity against Escherichia coli MTCC 724 at 100 ug/ml after 24 hrs by disc diffusion method; details: MTCC 724, 24 h, read-out: DIZ; how it was run: as §2
[11] = tested on: Staphylococcus aureus; experiment: Antimicrobial activity against Staphylococcus aureus MTCC 96 at 100 ug/ml after 24 hrs by disc diffusion method; details: MTCC 96, 24 h, read-out: DIZ; how it was run: as §2
[12] = tested on: Klebsiella pneumoniae; experiment: Antimicrobial activity against Klebsiella pneumoniae MTCC 3384 at 50 ug/ml after 24 hrs by disc diffusion method; details: MTCC 3384, 24 h, read-out: DIZ; how it was run: as §2
[13] = tested on: Fusarium oxysporum; experiment: Antimicrobial activity against Fusarium oxysporum MTCC 284 after 48 hrs by microdilution method; details: MTCC 284, 48 h; how it was run: as §1
[14] = tested on: Fusarium oxysporum; experiment: Antimicrobial activity against Fusarium oxysporum MTCC 284 at 50 ug/ml after 48 hrs by disc diffusion method; details: MTCC 284, 48 h, read-out: DIZ; how it was run: as §2
[15] = tested on: Fusarium verticillioides; experiment: Antimicrobial activity against Fusarium moniliforme MTCC 156 at 50 ug/ml after 48 hrs by disc diffusion method; details: MTCC 156, 48 h, read-out: DIZ; how it was run: as §2
[16] = tested on: Aspergillus niger; experiment: Antimicrobial activity against Aspergillus niger MTCC 281 at 100 ug/ml after 48 hrs by disc diffusion method; details: MTCC 281, 48 h, read-out: DIZ; how it was run: as §2
[17] = tested on: Klebsiella pneumoniae; experiment: Antimicrobial activity against Klebsiella pneumoniae MTCC 3384 after 24 hrs by microdilution method; details: MTCC 3384, 24 h; how it was run: as §1
[18] = tested on: Escherichia coli; experiment: Antimicrobial activity against Escherichia coli MTCC 724 after 24 hrs by microdilution method; details: MTCC 724, 24 h; how it was run: as §1
[19] = tested on: Fusarium verticillioides; experiment: Antimicrobial activity against Fusarium moniliforme MTCC 156 after 48 hrs by microdilution method; details: MTCC 156, 48 h; how it was run: as §1
[20] = tested on: Aspergillus flavus; experiment: Antimicrobial activity against Aspergillus flavus MTCC 873 at 100 ug/ml after 48 hrs by disc diffusion method; details: MTCC 873, 48 h, read-out: DIZ; how it was run: as §2
[21] = tested on: Bacillus cereus; experiment: Antimicrobial activity against Bacillus cereus MTCC 8372 at 100 ug/ml after 24 hrs by disc diffusion method; details: MTCC 8372, 24 h, read-out: DIZ; how it was run: as §2
[22] = tested on: Staphylococcus aureus; experiment: Antimicrobial activity against Staphylococcus aureus MTCC 96 after 24 hrs by microdilution method; details: MTCC 96, 24 h; how it was run: as §1
[23] = tested on: Aspergillus niger; experiment: Antimicrobial activity against Aspergillus niger MTCC 281 at 50 ug/ml after 48 hrs by disc diffusion method; details: MTCC 281, 48 h, read-out: DIZ; how it was run: as §2
[24] = tested on: Fusarium oxysporum; experiment: Antimicrobial activity against Fusarium oxysporum MTCC 284 at 100 ug/ml after 48 hrs by disc diffusion method; details: MTCC 284, 48 h, read-out: DIZ; how it was run: as §2

MIC [1] | MIC [6] | MIC [9] | MIC [13] | SMILES | MFC [1] | zone of inhibition at 50 µg/mL [2] | zone of inhibition at 100 µg/mL [3] | zone of inhibition at 50 µg/mL [4] | zone of inhibition at 50 µg/mL [5] | MBC [6] | zone of inhibition at 50 µg/mL [7] | zone of inhibition at 100 µg/mL [8] | MFC [9] | zone of inhibition at 100 µg/mL [10] | zone of inhibition at 100 µg/mL [11] | zone of inhibition at 50 µg/mL [12] | MFC [13] | zone of inhibition at 50 µg/mL [14] | zone of inhibition at 50 µg/mL [15] | zone of inhibition at 100 µg/mL [16] | also measured
25 µg/mL (≈ 55.9 µM) | 40 µg/mL (≈ 89.4 µM) | 30 µg/mL (≈ 67.1 µM) | 30 µg/mL (≈ 67.1 µM) | Cc1c(-c2nnc(-c3ccc(Cl)cc3)o2)c(-c2ccc(Cl)cc2)nn1-c1ccccc1 | 210 µg/mL (≈ 469 µM) | 14 mm | 19 mm | 10 mm | 6 mm | 260 µg/mL (≈ 581 µM) | 6 mm | 11 mm | 220 µg/mL (≈ 492 µM) | 16 mm | 12 mm | 8 mm | 215 µg/mL (≈ 481 µM) | 15 mm | 10 mm | 26 mm | MBC [17]: 250 µg/mL (≈ 559 µM); MIC [17]: 50 µg/mL (≈ 112 µM); MBC [18]: 245 µg/mL (≈ 548 µM); MIC [18]: 45 µg/mL (≈ 101 µM); MFC [19]: 215 µg/mL (≈ 481 µM); MIC [19]: 25 µg/mL (≈ 55.9 µM); zone of inhibition at 100 µg/mL [20]: 18 mm; zone of inhibition at 100 µg/mL [21]: 10 mm; MBC [22]: 250 µg/mL (≈ 559 µM); MIC [22]: 40 µg/mL (≈ 89.4 µM); zone of inhibition at 50 µg/mL [23]: 14 mm; zone of inhibition at 100 µg/mL [24]: 28 mm
50 µg/mL (≈ 118 µM) | 20 µg/mL (≈ 47.2 µM) | 40 µg/mL (≈ 94.5 µM) | 40 µg/mL (≈ 94.5 µM) | Cc1c(-c2nnc(-c3ccccc3)o2)c(-c2ccc([N+](=O)[O-])cc2)nn1-c1ccccc1 | 290 µg/mL (≈ 685 µM) | 6 mm | 14 mm | 9 mm | 10 mm | 150 µg/mL (≈ 354 µM) | 14 mm | 12 mm | 290 µg/mL (≈ 685 µM) | 18 mm | 18 mm | 9 mm | 280 µg/mL (≈ 661 µM) | 8 mm | 5 mm | 12 mm | MBC [17]: 180 µg/mL (≈ 425 µM); MIC [17]: 25 µg/mL (≈ 59 µM); MBC [18]: 190 µg/mL (≈ 449 µM); MIC [18]: 25 µg/mL (≈ 59 µM); MFC [19]: 275 µg/mL (≈ 649 µM); MIC [19]: 45 µg/mL (≈ 106 µM); zone of inhibition at 100 µg/mL [20]: 14 mm; zone of inhibition at 100 µg/mL [21]: 20 mm; MBC [22]: 150 µg/mL (≈ 354 µM); MIC [22]: 20 µg/mL (≈ 47.2 µM); zone of inhibition at 50 µg/mL [23]: 8 mm; zone of inhibition at 100 µg/mL [24]: 10 mm
55 µg/mL (≈ 198 µM) | 30 µg/mL (≈ 108 µM) | 50 µg/mL (≈ 180 µM) | 55 µg/mL (≈ 198 µM) | Cc1c(C(=O)O)c(-c2ccccc2)nn1-c1ccccc1 | 300 µg/mL (≈ 1080 µM) | 5 mm | 5 mm | 3 mm | 2 mm | 250 µg/mL (≈ 898 µM) | 4 mm | 6 mm | 280 µg/mL (≈ 1010 µM) | 8 mm | 8 mm | 4 mm | 295 µg/mL (≈ 1060 µM) | 3 mm | 6 mm | 6 mm | MBC [17]: 240 µg/mL (≈ 862 µM); MIC [17]: 30 µg/mL (≈ 108 µM); MBC [18]: 280 µg/mL (≈ 1010 µM); MIC [18]: 35 µg/mL (≈ 126 µM); MFC [19]: 270 µg/mL (≈ 970 µM); MIC [19]: 45 µg/mL (≈ 162 µM); zone of inhibition at 100 µg/mL [20]: 8 mm; zone of inhibition at 100 µg/mL [21]: 8 mm; MBC [22]: 250 µg/mL (≈ 898 µM); MIC [22]: 40 µg/mL (≈ 144 µM); zone of inhibition at 50 µg/mL [23]: 4 mm; zone of inhibition at 100 µg/mL [24]: 5 mm
50 µg/mL (≈ 122 µM) | 50 µg/mL (≈ 122 µM) | 45 µg/mL (≈ 110 µM) | 40 µg/mL (≈ 97.9 µM) | COc1ccc(-c2nn(-c3ccccc3)c(C)c2-c2nnc(-c3ccccc3)o2)cc1 | 270 µg/mL (≈ 661 µM) | 2 mm | 6 mm | 8 mm | 4 mm | 240 µg/mL (≈ 588 µM) | 4 mm | 9 mm | 275 µg/mL (≈ 673 µM) | 14 mm | 8 mm | 4 mm | 280 µg/mL (≈ 685 µM) | 4 mm | 3 mm | 6 mm | MBC [17]: 260 µg/mL (≈ 637 µM); MIC [17]: 35 µg/mL (≈ 85.7 µM); MBC [18]: 240 µg/mL (≈ 588 µM); MIC [18]: 35 µg/mL (≈ 85.7 µM); MFC [19]: 290 µg/mL (≈ 710 µM); MIC [19]: 40 µg/mL (≈ 97.9 µM); zone of inhibition at 100 µg/mL [20]: 8 mm; zone of inhibition at 100 µg/mL [21]: 9 mm; MBC [22]: 240 µg/mL (≈ 588 µM); MIC [22]: 40 µg/mL (≈ 97.9 µM); zone of inhibition at 50 µg/mL [23]: 2 mm; zone of inhibition at 100 µg/mL [24]: 6 mm
